The results in this text go back to ChEMBL document CHEMBL1141764, “Pentasaccharide glycosides from the roots of Ipomoea murucoides” (2005).

≈ marks a conversion by molar mass, not a printed value. Calls of active or inactive are those of the source. No cut-off for these calls is given here. A value given as a limit tells only on which side of the number the result lay.

Holding throughout (type): functional
One test relates to UISO-SQC1. As to the kind of experiment: (§1) Cytotoxicity against human UISO-SQC1 cells after 72 hrs. The essentials: (§2)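 Cells kept in RPMI with 10% FBS at 37 °C, 5% CO2, humidified. Log-phase cells exposed in triplicate to 1.0-100 µg/mL for 72 h at 37 °C. Cell density read by protein analysis. ED50 (dose giving 50% inhibition of control growth) estimated from semilog plot of concentration (µg/mL) versus percent viable cells.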

A further test relates to OVCAR-5. In words: Cytotoxicity against human OVCAR5 cells after 72 hrs. The conditions noted are these: OVCAR-5, 72 h, read-out: ED50 (the source's name). An outline of the steps: as §2
Another test has as its system HCT-15. In words: Cytotoxicity against human HCT15 cells after 72 hrs. The conditions noted are these: for EC50: HCT-15, 72 h, read-out: ED50 (the source's name). An outline of the steps:
as §2

Test [1] is described as follows: as §1. The note with it: UISO-SQC1, 72 h, read-out: ED50 (the source's name). The essentials: as §2

For `CCCCCCCCCCCC(=O)O[C@H]1[C@H](O[C@@H]2[C@@H](O)[C@H]3OC(=O)CCCCCCCCCC(CCCCC)O[C@@H]4O[C@H](C)[C@@H](O)[C@H](O)[C@H]4OC3O[C@H]2C)O[C@@H](C)[C@H](O[C@@H]2O[C@@H](C)[C@H](OC(C)=O)[C@@H](O)[C@H]2O[C@@H]2O[C@H](CO)[C@@H](O)[C@H](O)[C@H]2O)[C@H]1O` (stereo not given in full) [MURUCIN 1], the outcome in the test with UISO-SQC1 and in the test with HCT-15 was inactive. The EC50 in the test with OVCAR-5 amounted to 5 µg/mL (≈ 4.08 µM).

For `CCCCCCCCCCCC(=O)O[C@H]1[C@H](O[C@@H]2[C@@H](O)[C@H]3OC(=O)CCCCCCCCCC(CCCCC)O[C@@H]4O[C@H](C)[C@@H](O)[C@H](O)[C@H]4OC3O[C@H]2C)O[C@@H](C)[C@H](O[C@@H]2O[C@@H](C)[C@H](OC(=O)CC)[C@@H](O)[C@H]2O[C@@H]2O[C@H](CO)[C@@H](O)[C@H](O)[C@H]2O)[C@H]1O` (stereo not given in full) [MURUCIN 2], the EC50 (in test [1]; in the test with OVCAR-5; in the test on HCT-15) was greater than 20 µg/mL in each case.

For the compound `CCCCCCCCCCCC(=O)O[C@H]1[C@H](O[C@@H]2[C@@H](O)[C@H]3OC(=O)CCCCCCCCCC(CCCCC)O[C@@H]4O[C@H](C)[C@@H](O)[C@H](O)[C@H]4OC3O[C@H]2C)O[C@@H](C)[C@H](O[C@@H]2O[C@@H](C)[C@H](OC(=O)CCC)[C@@H](O)[C@H]2O[C@@H]2O[C@H](CO)[C@@H](O)[C@H](O)[C@H]2O)[C@H]1O` (stereo not given in full) [MURUCIN 3], the EC50 (in test [1]; in the test with OVCAR-5; in the test on HCT-15) was greater than 20 µg/mL each time.

Consider `CCCCCCCCCCCC(=O)O[C@H]1[C@H](O[C@@H]2[C@@H](O)[C@H]3OC(=O)CCCCCCCCCC(CCCCC)O[C@@H]4O[C@H](C)[C@@H](O)[C@H](O)[C@H]4OC3O[C@H]2C)O[C@@H](C)[C@H](O[C@@H]2O[C@@H](C)[C@H](OC(=O)C(C)CC)[C@@H](O)[C@H]2O[C@@H]2O[C@H](CO)[C@@H](O)[C@H](O)[C@H]2O)[C@H]1O` (stereo not given in full) [MURUCIN 4], for which the EC50 (in test [1]; with OVCAR-5; with HCT-15) was greater than 20 µg/mL throughout.

With `CCCCCCCCCCCC(=O)O[C@H]1[C@H](O[C@@H]2[C@@H](O)[C@H]3OC(=O)CCCCCCCCCC(CCCCC)O[C@@H]4O[C@H](C)[C@@H](O)[C@H](O)[C@H]4OC3O[C@H]2C)O[C@@H](C)[C@H](O[C@@H]2O[C@@H](C)[C@H](OC(=O)C(C)C(C)O)[C@@H](O)[C@H]2O[C@@H]2O[C@H](CO)[C@@H](O)[C@H](O)[C@H]2O)[C@H]1O` (stereo not given in full) [MURUCIN 5], the EC50 (in test [1]; with OVCAR-5; in the test on HCT-15) was greater than 20 µg/mL in each case.
